Activity data for 5 compounds are collected here from ChEMBL document CHEMBL4033780, “Lipidated Brartemicin Analogues Are Potent Th1-Stimulating Vaccine Adjuvants” (J Med Chem, 2018).

Data set [1] is filed under the species Mus musculus. In words: Adjuvant activity in immunized C57BL/6 mouse assessed as footpad swelling at 0.3 umol treated with ovalbumin for 7 days followed by stimulation with OVA for 7 days measured 24 to 48 hrs post OVA challenge. The class given is functional.
The species entered for data set [2] is Mus musculus. Nature of the data set: Adjuvant activity in immunized C57BL/6 mouse assessed as increase in antigen specific IFNgamma production in spelnocytes at 0.3 umol treated with ovalbumin for 7 days followed by stimulation with OVA for 7 days and restimulation with OVA measured 24 to 48 hrs post OVA challenge. The class given is functional, cell-based. The method, boiled down: (§1)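 C57BL/6 mice (8–12 wk) given s.c. oil-in-water emulsion (mineral oil/Tween-80/PBS 9:1:90) holding OVA 200 μg ± adjuvant 0.3 μmol; controls were OVA alone or no OVA. Footpad challenge with OVA 100 μg on day 7, spleens taken day 14. Splenocytes restimulated with OVA 10, 30 or 100 μg/mL. Cell number read at 450 nm after 3 h with a count reagent; IFN-γ and IL-17 measured by ELISA.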

Data set [3] deals with T1, C-type lectin domain family 4 member E (Mus musculus) (UniProt Q9R0Q8).
T1 sequence (whole entry): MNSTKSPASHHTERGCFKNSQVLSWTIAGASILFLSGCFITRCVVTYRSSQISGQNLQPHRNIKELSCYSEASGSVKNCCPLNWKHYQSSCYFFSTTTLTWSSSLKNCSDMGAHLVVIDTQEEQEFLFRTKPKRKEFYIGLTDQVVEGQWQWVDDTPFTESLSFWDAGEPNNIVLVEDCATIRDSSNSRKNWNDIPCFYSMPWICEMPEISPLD
In words: Agonist activity at mincle in wild type C57BL/6 mouse GM-CSF derived BMDM assessed as increase in IL-1beta release at 0.1 to 1 nmol after 24 hrs by sandwich ELISA. The method, boiled down:
(§2)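 Wild-type or Mincle−/− C57BL/6 bone marrow was cultured 8 days with GM-CSF 50 ng/mL in complete RPMI. Macrophages were detached with Acutase and seeded on ligand-coated plates (0.1 or 1 nmol/well); LPS 100 ng/mL was used as comparator. Supernatant was taken at 24 h and TNF, IL-6, IL-1β and MIP-2 measured by sandwich ELISA. Representative of three experiments in triplicate (±SD).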

Data set [4] is filed under the species Mus musculus. In words: Adjuvant activity in immunized C57BL/6 mouse assessed as increase in IL-17 production in spelnocytes at 0.3 umol treated with ovalbumin for 7 days followed by stimulation with OVA for 7 days and restimulation with OVA measured 24 to 48 hrs post OVA challenge. The class given is functional, cell-based. In short, it runs like this: as §1

Data set [5] is filed under the species Mus musculus. Nature of the data set: Adjuvant activity in immunized C57BL/6 mouse assessed as increase in OVA-specific IgG2b production in serum at 0.3 umol treated with ovalbumin for 7 days followed by stimulation with OVA for 7 days and restimulation with OVA measured 24 to 48 hrs post OVA challenge. The class given is functional.
For data set [6], the species on record is Mus musculus. Nature of the data set: Adjuvant activity in immunized C57BL/6 mouse assessed as increase in OVA-specific IgG1 production in serum at 0.3 umol treated with ovalbumin for 7 days followed by stimulation with OVA for 7 days and restimulation with OVA measured 24 to 48 hrs post OVA challenge relative to control. The class given is functional. In short, it runs like this: (§3)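 Sera were taken on days 0, 7 and 14 from C57BL/6 mice sensitized s.c. with emulsion containing OVA 200 μg ± adjuvant 0.3 μmol and footpad-challenged with OVA on day 7. OVA-specific IgG, IgG1, IgG2b and IgG2c were measured by ELISA with HRP-coupled anti-mouse secondaries. EC50 was taken from absorbance at 450 nm plotted against log serum concentration.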

Data set [7] concerns the target T1, C-type lectin domain family 4 member E (Mus musculus). In words: Agonist activity at mincle in wild type C57BL/6 mouse GM-CSF derived BMDM assessed as increase in MIP2 release at 0.1 to 1 nmol after 24 hrs by sandwich ELISA. In short, it runs like this:
as §2
For orientation: An ELISA detects its analyte on a solid surface through an enzyme-linked reagent.

For data set [8] the target is unchanged. Nature of the data set: Agonist activity at mincle in wild type C57BL/6 mouse GM-CSF derived BMDM assessed as increase in TNF release at 0.1 to 1 nmol after 24 hrs by sandwich ELISA. The method, boiled down: as §2
The species entered for data set [9] is Mus musculus. In words: Adjuvant activity in immunized C57BL/6 mouse assessed as increase in OVA-specific IgG production in serum at 0.3 umol treated with ovalbumin for 7 days followed by stimulation with OVA for 7 days and restimulation with OVA measured 24 to 48 hrs post OVA challenge. The class given is functional. The method, boiled down: as §3
Data set [10] has as its target T1, C-type lectin domain family 4 member E (Mus musculus). In words: Agonist activity at mincle in wild type C57BL/6 mouse GM-CSF derived BMDM assessed as increase in IL-6 release at 0.1 to 1 nmol after 24 hrs by sandwich ELISA. The method, boiled down:
as §2

The species named for data set [11] is Mus musculus. Nature of the data set: Adjuvant activity in immunized C57BL/6 mouse assessed as increase in OVA-specific IgG2c production in serum at 0.3 umol treated with ovalbumin for 7 days followed by stimulation with OVA for 7 days and restimulation with OVA measured 24 to 48 hrs post OVA challenge relative to control. The class given is functional.
The target of data set [12] is T1, C-type lectin domain family 4 member E (Mus musculus). In words: Binding affinity to recombinant mouse mincle extracellular domain fused with human IgG Fc expressed in HEK293T cells at 0.1 nmol by ELISA. The note with it: HEK-293T. The class given is cell-based.
The subject of data set [13] is BMDM. In words: Immunostimulatory activity in mincle-/- C57BL/6 mouse GM-CSF derived BMDM assessed as increase in IL-6 release at […] after 24 hrs by sandwich ELISA method. The class given is functional, cell-based. In short, it runs like this:
as §2

Data set [14] relates to BMDM. In words: Immunostimulatory activity in mincle-/- C57BL/6 mouse GM-CSF derived BMDM assessed as increase in IL-1beta release at […] after 24 hrs by sandwich ELISA method. The class given is functional, cell-based. The method, boiled down:
as §2

Data set [15] addresses T1, C-type lectin domain family 4 member E (Mus musculus). In words: Agonist activity at mouse mincle coupled with FcRgamma expressed in 2B4-NFAT-GFP reporter cells up to 1 nmol after 18 hrs by flow cytometric analysis. The class given is cell-based. The method, boiled down:
(§4)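 2B4 NFAT-GFP reporter cells expressing mouse or human Mincle plus FcRγ were placed on plates coated with ligand at 0.01, 0.1 or 1 nmol/well; cells expressing FcRγ only served as negative control. Ligand was coated from isopropanol, 0.05 mM, and solvent evaporated. After 18 h, cells were harvested, stained with propidium iodide and GFP read by flow cytometry. Mean of three experiments in duplicate (±SEM).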
(In general: Flow cytometry measures light scatter and fluorescence of single cells or particles in a stream.)

For data set [16], the system named is BMDM. Nature of the data set: Immunostimulatory activity in mincle-/- C57BL/6 mouse GM-CSF derived BMDM assessed as increase in TNF release at […] after 24 hrs by sandwich ELISA method. The class given is functional, cell-based. The method, boiled down: as §2
The target of data set [17] is T2, C-type lectin domain family 4 member E (Homo sapiens) (UniProt Q9ULY5).
T2 sequence (whole entry): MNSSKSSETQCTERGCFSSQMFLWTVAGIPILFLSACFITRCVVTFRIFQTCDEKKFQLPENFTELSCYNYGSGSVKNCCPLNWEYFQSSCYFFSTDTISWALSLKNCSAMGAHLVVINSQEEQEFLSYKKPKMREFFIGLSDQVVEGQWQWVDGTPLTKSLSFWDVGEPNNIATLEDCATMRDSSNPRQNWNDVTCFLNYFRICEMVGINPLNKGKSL
In words: Agonist activity at human mincle coupled with FcRgamma expressed in 2B4-NFAT-GFP reporter cells up to 1 nmol after 18 hrs by flow cytometric analysis. The class given is cell-based. In short, it runs like this:
as §4

Data set [18] in a line: Toxicity in Atlantic horseshoe crab blood limulus amebocyte lysate by chromogenic endotoxin test. The note with it: limulus polyphemus. The method, boiled down:
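Endotoxin was measured by chromogenic Limulus amebocyte lysate assay at a sensitivity of ≤0.1 EU/mL.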

The target of data set [19] is T2, C-type lectin domain family 4 member E (Homo sapiens). In words: Binding affinity to recombinant human mincle extracellular domain fused with human IgG Fc expressed in HEK293T cells at 0.1 nmol by ELISA. The class given is cell-based. The settings on record: HEK-293T.
Data set [20] has as its system BMDM. Nature of the data set: Immunostimulatory activity in mincle-/- C57BL/6 mouse GM-CSF derived BMDM assessed as increase in MIP2 release at […] after 24 hrs by sandwich ELISA method. The class given is functional, cell-based. The method, boiled down: as §2
The target in data set [21] is T1, C-type lectin domain family 4 member E (Mus musculus). In words: Agonist activity at mouse mincle coupled with FcRgamma expressed in 2B4-NFAT-GFP reporter cells at higher concentration after 18 hrs by flow cytometric analysis. The class given is cell-based. The method, boiled down: as §4
Data set [22] has as its target T2, C-type lectin domain family 4 member E (Homo sapiens). In words: Agonist activity at human mincle coupled with FcRgamma expressed in 2B4-NFAT-GFP reporter cells at higher concentration after 18 hrs by flow cytometric analysis. The class given is cell-based. The method, boiled down: as §4
The test system of data set [23] is T3, C-type lectin domain family 4 member E (Homo sapiens), Q9ULY5 [R183A].
T3 sequence (whole entry): T2 sequence (whole entry) with R183A
Nature of the data set: Agonist activity at human mincle R183A mutant expressed in NFAT-GFP reporter cells up to 3000 pmol after 18 hrs by flow cytometric analysis. The class given is cell-based. The method, boiled down:
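The hMincle R183A mutant, made by site-directed mutagenesis, was retrovirally introduced into 2B4 NFAT-GFP cells expressing FcRγ only. Cells were stimulated on plates coated with increasing ligand amounts for 18 h, and NFAT-GFP was read by flow cytometry. Mean of two independent experiments in duplicate (±SEM).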

Structures are written as SMILES. Substitutions are numbered along the chain they refer to. Active and inactive are the calls of the source. The calls are words filed in the database; no cut-off is given here. Some results are limits rather than exact numbers.

On to `CCCCCCCCCCCCCCCCCCCCCC(=O)OC[C@H]1O[C@H](O[C@H]2O[C@H](COC(=O)CCCCCCCCCCCCCCCCCCCCC)[C@@H](O)[C@H](O)[C@H]2O)[C@H](O)[C@@H](O)[C@@H]1O`, for which the outcome in the data set filed under Mus musculus [1], in the data set listed under Mus musculus [2] and in the data set listed under Mus musculus [4] was inactive. For the same compound, the result (in data set [3]; in the data set listed under Mus musculus [5]; in the data set listed under Mus musculus [6]; in data set [7]; in [8]; in the data set listed under Mus musculus [9]) was Active. The result (in data set [10]; in the data set filed under Mus musculus [11]) was Active.
Consider `CCCCCCCOc1ccc(C(=O)OC[C@H]2O[C@H](O[C@H]3O[C@H](COC(=O)c4ccc(OCCCCCCC)cc4)[C@@H](O)[C@H](O)[C@H]3O)[C@H](O)[C@@H](O)[C@@H]2O)cc1`, for which the result in [12], in data set [15], in data set [3], in data set [7], in [17] and in data set [8] was Active. Besides, the result in data set [19] and in data set [10] was Active. In addition, the outcome in the data set with BMDM [13], with BMDM [14], in the data set with BMDM [16] and in the data set on BMDM [20] was inactive. In data set [18], the Activity entry is on record as “<= 0.1 EU/ml”.
`CCCCOc1ccc(C(=O)OC[C@H]2O[C@H](O[C@H]3O[C@H](COC(=O)c4ccc(OCCCC)cc4O)[C@@H](O)[C@H](O)[C@H]3O)[C@H](O)[C@@H](O)[C@@H]2O)c(O)c1`: the outcome (in data set [12]; with BMDM [13]; in the data set on BMDM [14]; in the data set on BMDM [16]; in [3]; in data set [8]) was inactive. Moreover, the outcome (in data set [19]; in [10]; in the data set on BMDM [20]) was inactive. In addition, the outcome in [21], in data set [7] and in data set [22] was Active. The Activity entry in data set [18] is reported as “<= 0.1 EU/ml”.
As to `CCCCCCCOc1ccc(C(=O)OC[C@H]2O[C@H](O[C@H]3O[C@H](COC(=O)c4ccc(OCCCCCCC)cc4O)[C@@H](O)[C@H](O)[C@H]3O)[C@H](O)[C@@H](O)[C@@H]2O)c(O)c1`, the result in data set [12], in [15], in [3], in data set [7], in data set [17] and in [8] was Active. Also, the result in [19] and in data set [10] was Active. Besides, the outcome in the data set with BMDM [13], in the data set on BMDM [14], with BMDM [16] and in the data set with BMDM [20] was inactive. Also, the Activity entry in data set [18] is recorded as “<= 0.1 EU/ml”.
Regarding `CCCCCCCCCCCCCCCCCCCCCCCCCC(O)C(CCCCCCCCCCC1CC1CCCCCCCCCCCCCCCCCC)C(=O)OC[C@H]1O[C@H](O[C@H]2O[C@H](COC(=O)C(CCCCCCCCCCCCCCCCCCCCCCCC)C(O)CCCCCCCCCCCC3CC3CCCCCCCCCCCCCCCCCC)[C@@H](O)[C@H](O)[C@H]2O)[C@H](O)[C@@H](O)[C@@H]1O` (stereo not given in full), the result in data set [23], in [3], in data set [7], in data set [8] and in [10] was Active.
